Converted amounts (≈) assume the structure as drawn.
Assays:
Rattus norvegicus [1] = species: Rattus norvegicus; experiment: Compound was evaluated for Bile flow; assay type: functional
In short: (§1)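 Male Sprague–Dawley rats (300-330 g) were anesthetized with ethyl carbamate and the bile was collected. Bile acids were given i.v. as sodium salts via the femoral vein at 50 mg per animal, five rats per group, and bile was sampled at 15-min intervals. Flow volume and bile acid, cholesterol and phospholipid concentrations were measured by enzymatic assays. Controls were five rats; values are mean ± SD.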

Rattus norvegicus [2] = species: Rattus norvegicus; experiment: Compound was evaluated for Percent hepatic uptake; assay type: functional
In short: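 Single-pass isolated perfused rat liver; perfusate Krebs-Ringer bicarbonate pH 7.4 with glucose and 3% w/v fatty-acid-free bovine serum albumin, Evans blue (1 mg/g liver) as flow/recovery marker. 200 μL of 10-µmol/L bile acid injected; outflow collected at 10-s intervals, bile acid measured enzymatically (3α-hydroxysteroid dehydrogenase), Evans blue at 610 nm. Outflow corrected for Evans blue; uptake = 100% − outflow.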

[3] = molecular target: Serum albumin (Homo sapiens) (UniProt P02768); experiment: Compound was evaluated for Albumin affinity constant
[4] = Compound was evaluated for physico-chemical property of Critical micellar concentration (CMC); assay type: ADME
In short: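 For the CMC, sodium salt solutions from 0.1 to 100 mmol were adjusted to pH 8.00 with NaOH and rotated for 1 day at room temperature in the dark with excess Azulene or Orange OT dye. After 0.22-µm filtration, absorbance was read at 580 or 490 nm and plotted against bile salt concentration. Values are mean ± SD of five determinations.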

[5] = Compound was evaluated for physico-chemical property of Constant, pKa; assay type: physicochemical
Rattus norvegicus [6] = species: Rattus norvegicus; experiment: Compound was evaluated for Bile acid secretion; assay type: functional; in short: as §1
Rattus norvegicus [7] = species: Rattus norvegicus; experiment: Compound was evaluated for Cholesterol secretion; assay type: functional; in short: as §1
Rattus norvegicus [8] = species: Rattus norvegicus; experiment: Compound was evaluated for Phospholipid secretion; assay type: functional; in short: as §1
[9] = Compound was evaluated for physico-chemical property of Water solubility (bile acid) at 25 degree C; assay type: ADME
In short: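 For solubility, solutions were held for 1 month, filtered through 0.22 µm, and methanol was added to prevent crystallization. Dissolved bile acid was quantified enzymatically with 3α-hydroxysteroid dehydrogenase.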

Row | SMILES | Bile flow (Rattus norvegicus [1]) | Intake (Rattus norvegicus [2]) | Affinity constant [3] | CMC [4] | pKa [5] | Secretion (Rattus norvegicus [6]) | Secretion (Rattus norvegicus [7]) | Secretion (Rattus norvegicus [8]) | solubility [9]
1 | CC(C1CC1C(=O)O)C1CC[C@H]2[C@@H]3[C@@H](O)CC4C[C@H](O)CCC4(C)[C@H]3CCC12C (some centres not stated) | 1.68 mL/h | 46% | 68000 l M-1 | 15.5 mM | 5.01 | 97 µM/h/kg | 2.7 µM/h/kg | 9.5 µM/h/kg | 11.8 µM (≈ 4.77 µg/mL)
2 | C[C@H](CCC(=O)O)[C@H]1CC[C@H]2[C@@H]3[C@@H](O)C[C@@H]4C[C@H](O)CC[C@]4(C)[C@H]3CC[C@]12C [URSODIOL] | 1.08 mL/h | 50% | – | 19 mM | 5.08 | 98 µM/h/kg | 2.12 µM/h/kg | 6.47 µM/h/kg | 9 µM (≈ 3.53 µg/mL)

Reference: ChEMBL document CHEMBL1122666, “Bile acids with a cyclopropyl-containing side chain. 1. Preparation and properties of 3 alpha, 7 beta-dihydroxy-22,23-methylene-5 beta-cholan-24-oic acid” (J Med Chem, 1984)
